Results taken from ChEMBL document CHEMBL4431329, “Peripherally Selective Cannabinoid 1 Receptor (CB1R) Agonists for the Treatment of Neuropathic Pain” (J Med Chem, 2016).
Calls of active or inactive are those of the source.

Legend:
[1] = AUC in naive Sprague-Dawley rat at 0.3 mg/kg, ip by LC/MS/MS analysis; assay type: ADME, organism-based; settings: in vivo
Outline: (§1)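 Male Sprague–Dawley rats given a single ip injection (drug in 50/50 DMSO:Cremophor EL, diluted in sterile saline, 1.5 mL/kg). Tail-vein blood (~110 μL) drawn at intervals after brief restraint, centrifuged, plasma stored −20 °C. Quantified by LC-MS/MS against standard curves prepared in samples from untreated animals; n = 3 rats.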

Rattus norvegicus [2] = assay: Antiallodynic activity in SNE-induced mechanical allodynia naive Sprague-Dawley rat model assessed as […] in hindpaw ipsilateral withdrawal threshold at 0.6 mg/kg, ip preincubated for 3 hrs followed by SNE addition in presence of tert-Butyl-4-[5-(4-Chlorophenyl)-1-(2,4-dichlorophenyl)-4- methyl-1H-pyrazole-3-amido]piperidine-1-carboxylate; assay type: functional, organism-based
Outline: (§2)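 SNE rats were given the test agonist ip alone, or 30 min after pretreatment with a selective CB1R or CB2R antagonist, with sessions at 3-day intervals. Ipsilateral hindpaw withdrawal threshold was measured by digital von Frey (4 readings per paw averaged). Tests were blinded.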

[3] = Ratio of drug level in brain to plasma in naive Sprague-Dawley rat at 0.3 mg/kg, ip after 75 mins; assay type: ADME, organism-based; settings: read-out: BPR
Outline: (§3)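 Samples taken from 3 rats ~75 min after ip dosing. CSF (100–150 μL) was taken from the cisterna magna under isoflurane. Brain was removed after pentobarbital anesthesia and cold-saline intracardiac perfusion. Plasma came from tail-vein blood. Drug was measured by LC-MS/MS against standard curves made in untreated-animal matrix, and the ratio was taken to plasma.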

Rattus norvegicus [4] = assay: Antiallodynic activity in SNE-induced mechanical allodynia naive Sprague-Dawley rat model assessed as reversible […] in hindpaw ipsilateral withdrawal threshold at 0.3 mg/kg, ip preincubated for 3 hrs followed by SNE addition; assay type: functional, organism-based
Outline: (§4)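 Male Sprague–Dawley rats received unilateral sciatic nerve entrapment. Testing began 8 days post-surgery at 3-day intervals, dosed ip in DMSO/Cremophor EL/saline. Hindpaw withdrawal threshold (g) was read with a digital von Frey meter, 4 readings per paw at 30 s spacing, averaged. Reads were taken 1 h before and 3, 6, 24 and 48 h after dosing; n = 8; blinded; one-way RM ANOVA.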

Rattus norvegicus [5] = assay: Analgesic activity in naive Sprague-Dawley rat assessed as increase in tail flick latency at 0.3 mg/kg, ip up to 48 hrs by tail-flick assay; assay type: functional, organism-based
Outline: (§5)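 Naïve male Sprague–Dawley rats were dosed ip (DMSO/Cremophor EL/saline) or by gavage (DMSO in 20% condensed milk). Radiant heat was aimed 3 cm from the tail tip and latency timed by photocell. Baseline was set to ~5–7 s with a 25 s cutoff. Testing ran 1 h pre-dose and up to 48 h after. Peak effect was taken minus vehicle; n = 6–8; blinded.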

Rattus norvegicus [6] = assay: Antiallodynic activity in SNE-induced mechanical allodynia naive Sprague-Dawley rat model assessed as decrease in hindpaw ipsilateral withdrawal threshold at 0.6 mg/kg, ip preincubated for 3 hrs followed by SNE addition in presence of SR144528; assay type: functional, organism-based; outline: as §2
Rattus norvegicus [7] = assay: Analgesic activity in naive Sprague-Dawley rat assessed as tail flick latency at 0.1 to 10 mg/kg administered through oral gavage up to 48 hrs by tail-flick assay; assay type: functional, organism-based; outline: as §5
Rattus norvegicus [8] = assay: Antiallodynic activity in SNE-induced mechanical allodynia naive Sprague-Dawley rat model assessed as […] in hindpaw ipsilateral withdrawal threshold at 3 mg/kg, po preincubated for 3 hrs followed by SNE addition; assay type: functional, organism-based
Outline: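 SNE rats were dosed by oral gavage (drug in DMSO diluted in 20% sweetened condensed milk, 16 mL/kg). Ipsilateral/contralateral hindpaw withdrawal thresholds were measured by digital von Frey, 4 readings per paw averaged, before and at intervals after dosing. n = 8 rats; blinded; one-way RM ANOVA against predrug values.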

[9] = Toxicity in naive Sprague-Dawley rat assessed as motor incoordination at 10 mg/kg administered through oral gavage after 2 to 48 hrs by rotarod test; assay type: organism-based; settings: in vivo
Outline: (§6)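 Rats were trained 72 h earlier (3 sessions, 24 h apart) to stay ≥180 s on an accelerating rotarod (4–40 rev over 5 min). Time on rod was recorded to a 3 min cutoff, 1 h pre-dose and 2, 6, 24 and 48 h after ip or oral gavage dosing. Values are peak effect minus vehicle; n = 6–8; blinded.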

[10] = Toxicity in naive Sprague-Dawley rat assessed as immobility at 0.3 mg/kg, ip after 2 to 48 hrs by catalepsy ring test; assay type: organism-based; settings: in vivo
Outline: (§7)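 In the ring immobility test, forepaws were placed on a 12 cm horizontal ring with hindpaws just touching the bench. Time to move off was recorded, 100 s cutoff. Testing was pre-dose and 2, 6, 24 and 48 h after ip or oral gavage dosing. Values are peak effect minus vehicle; n = 6–8; blinded.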

[11] = Toxicity in naive Sprague-Dawley rat assessed as motor incoordination at 0.3 mg/kg, ip after 2 to 48 hrs by rotarod test; assay type: organism-based; settings: in vivo; outline: as §6
[12] = Toxicity in naive Sprague-Dawley rat assessed as hypothermia at 10 mg/kg administered through oral gavage after 2 to 48 hrs by core temperature test; assay type: organism-based; settings: in vivo
Outline: (§8)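 Naïve rats were acclimated to a restrainer (two 5-min sessions 20 min apart). Core temperature was taken before and 2, 6, 24 and 48 h after ip (DMSO/Cremophor EL/saline) or oral gavage (DMSO in 20% condensed milk) dosing. Dose-response points are mean peak effect minus vehicle; n = 6–8 rats; blinded.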

Rattus norvegicus [13] = assay: Antiallodynic activity in SNE-induced mechanical allodynia naive Sprague-Dawley rat model assessed as decrease in hindpaw ipsilateral withdrawal threshold at 0.6 mg/kg, ip preincubated for 3 hrs followed by SNE addition in presence of SR141716; assay type: functional, organism-based; outline: as §2
[14] = Metabolic stability in Sprague-Dawley rat plasma assessed as compound remaining at 10 uM measured at 1 hr by LC/MS analysis; assay type: ADME, cell-free
Outline: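 Compound (10 μM final, from 1 mM ethanol stock) was incubated in male Sprague–Dawley rat plasma at 37 °C. Aliquots taken at 0, 30 and 60 min were extracted with 3 volumes methanol and centrifuged. Supernatants were analysed by LC/MS.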

[15] = Cmax in naive naive Sprague-Dawley rat at 0.3 mg/kg, ip by LC/MS/MS analysis; assay type: ADME, organism-based; parameters: dose 0.3 mg/kg, route intraperitoneal; settings: in vivo; outline: as §1
[16] = Metabolic stability in Sprague-Dawley rat liver S9 fraction assessed as compound remaining at 10 uM measured at 1 hr by LC/MS analysis; assay type: ADME, subcellular; settings: s9, 1 h
Outline: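 Compound (10 μM final, from 1 mM ethanol stock) was incubated at 37 °C in male Sprague–Dawley rat liver S9 (1 mg protein/mL). The mix held an NADPH-regenerating system (1 mM NADP, 5 mM glucose 6-phosphate, 1 U/mL G6PDH) in 50 mM KPO4 pH 7.4 with 3 mM MgCl2, preincubated 5 min. Samples at 0–120 min were methanol-extracted and analysed by LC/MS.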

[17] = Toxicity in naive Sprague-Dawley rat assessed as immobility at 10 mg/kg administered through oral gavage after 2 to 48 hrs by catalepsy ring test; assay type: organism-based; settings: in vivo; outline: as §7
[18] = Ratio of drug level in cerebrospinal fluid to plasma in naive Sprague-Dawley rat at 0.3 mg/kg, ip after 75 mins; assay type: ADME, organism-based, CSF/Plasma; outline: as §3
Cannabinoid receptor 2 = Cannabinoid receptor 2 (Homo sapiens, UniProt P34972); assay: Agonist activity at human CB2R expressed in CHO cells by Ca2+ flux assay; assay type: functional, cell-based
Sequence of Cannabinoid receptor 2 (P34972 whole entry): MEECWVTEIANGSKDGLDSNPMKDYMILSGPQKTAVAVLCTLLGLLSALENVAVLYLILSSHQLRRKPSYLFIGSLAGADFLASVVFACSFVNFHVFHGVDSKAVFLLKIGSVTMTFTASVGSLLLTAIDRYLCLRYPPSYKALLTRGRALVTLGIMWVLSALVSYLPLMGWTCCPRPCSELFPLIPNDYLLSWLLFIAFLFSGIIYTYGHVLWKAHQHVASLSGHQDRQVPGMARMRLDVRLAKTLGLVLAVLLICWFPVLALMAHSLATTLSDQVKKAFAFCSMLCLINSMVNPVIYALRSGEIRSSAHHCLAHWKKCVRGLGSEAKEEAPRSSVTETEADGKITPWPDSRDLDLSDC
Outline: (§9)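 CHO cells stably co-expressing human CB1 or CB2 with Gαq16 were seeded at 40000/well and grown 24 h at 37 °C. They were loaded 1 h at 37 °C with Fluo-4 AM (2 μM final) in HBSS/20 mM HEPES/1% BSA/probenecid. Agonist was added after ~17 s baseline, and fluorescence (ex 488/em 525) was read each 1 s for 60 s. Runs were done 3–6 times; mean ± SEM.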

Rattus norvegicus [19] = assay: Increase in SNE-induced hindpaw contralateral withdrawal threshold in naive Sprague-Dawley rat at 0.3 mg/kg, ip incubated for 3 hrs followed by SNE addition; assay type: organism-based; settings: in vivo; outline: as §4
[20] = Half life in naive Sprague-Dawley rat at 0.3 mg/kg, ip by LC/MS/MS analysis; assay type: ADME, organism-based; settings: in vivo; outline: as §1
Rattus norvegicus [21] = assay: Antiallodynic activity in SNE-induced mechanical allodynia naive Sprague-Dawley rat model assessed as decrease in hindpaw ipsilateral withdrawal threshold at 0.6 mg/kg, ip preincubated for 3 hrs followed by SNE addition in presence of rimonabant; assay type: functional, organism-based; outline: as §2
[22] = Toxicity in naive Sprague-Dawley rat assessed as hypothermia at 0.3 mg/kg, ip after 2 to 48 hrs by core temperature test; assay type: organism-based; settings: in vivo; outline: as §8
Cannabinoid receptor 1 = Cannabinoid receptor 1 (Homo sapiens, UniProt P21554); assay: Agonist activity at human CB1R expressed in CHO cells by Ca2+ flux assay; assay type: functional, cell-based; outline: as §9
Sequence of Cannabinoid receptor 1 (P21554 whole entry): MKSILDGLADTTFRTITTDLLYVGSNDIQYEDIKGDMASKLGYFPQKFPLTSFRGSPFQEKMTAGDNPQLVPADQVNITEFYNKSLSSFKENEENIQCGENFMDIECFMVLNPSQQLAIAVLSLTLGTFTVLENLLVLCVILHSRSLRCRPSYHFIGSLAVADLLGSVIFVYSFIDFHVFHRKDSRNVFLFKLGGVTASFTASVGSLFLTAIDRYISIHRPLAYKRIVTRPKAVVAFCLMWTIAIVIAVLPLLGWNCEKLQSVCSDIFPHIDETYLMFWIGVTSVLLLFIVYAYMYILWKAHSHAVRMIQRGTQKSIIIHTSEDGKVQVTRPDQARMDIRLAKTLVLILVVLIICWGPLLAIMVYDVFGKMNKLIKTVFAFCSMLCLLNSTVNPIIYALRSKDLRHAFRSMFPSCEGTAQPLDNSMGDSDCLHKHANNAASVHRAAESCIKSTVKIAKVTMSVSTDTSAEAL

CCCc1ccc(/C=C2\C=C(CCN3CCOCC3)c3ccccc32)c2ccccc12
AUC [1]: 112 ng·h/mL | Activity (Rattus norvegicus [2]): inactive | Kp at 1.25 h [3]: 0.182 | Activity (Rattus norvegicus [4]): Active | Activity (Rattus norvegicus [5]): Active | Activity (Rattus norvegicus [6]): Active | Activity (Rattus norvegicus [7]): Active | Activity (Rattus norvegicus [8]): Active | Activity [9]: Non-Toxic | Activity [10]: Non-Toxic | Activity [11]: Non-Toxic | Activity [12]: Non-Toxic | Activity (Rattus norvegicus [13]): inactive | Stability [14]: 92% | Cmax [15]: 11.9 ng/mL | Stability [16]: 37% | Activity [17]: Non-Toxic | Kp at 1.25 h [18]: 0.001 | EC50 (Cannabinoid receptor 2): 94 nM | Emax (Cannabinoid receptor 2): 69% | Activity (Rattus norvegicus [19]): Toxic | half-life [20]: 7.2 h | Activity (Rattus norvegicus [21]): inactive | Activity [22]: Non-Toxic | EC50 (Cannabinoid receptor 1): 182 nM | Emax (Cannabinoid receptor 1): 108%
